Test results from the EternaBench riboswitch data.

Test system: MS2 coat protein
Assay: apparent Kd, MS2 coat protein; higher = weaker binding; RNA-MaP array; FMN 200 µM where present
How it was run: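 Stalled E. coli RNA polymerase produced the designs on Illumina sequencing-chip clusters. SNAP-549-labelled MS2 coat protein was added from 0.7 or 1.5 nM, doubling to 3 µM, without and then with constant ligand, in 100 mM Tris-HCl pH 7.5, 80 mM KCl, 4 mM MgCl2, BSA, DTT, yeast tRNA and Tween-20. The apparent Kd is the median of filtered per-cluster fits of green signal normalised to red-channel RNA signal and control-cluster median Fmax.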

[1] = designed as: OFF switch for flavin mononucleotide, no ligand
[2] = ligand present: flavin mononucleotide, designed as: OFF switch for flavin mononucleotide
[3] = designed as: ON switch for flavin mononucleotide, no ligand
[4] = ligand present: flavin mononucleotide, designed as: ON switch for flavin mononucleotide

| Sequence | apparent Kd [1] [nM] | apparent Kd [2] [nM] | apparent Kd [3] [nM] | apparent Kd [4] [nM] |
| --- | --- | --- | --- | --- |
| CAGUACAGAGGAUAUACAUGAGGAUCACCCAUGUGUUUCAGCUAGGAGACUAGCGAGUGUAGAAGGCUGUACUG | 37.4 | 360 | – | – |
| CCAUAAAAGAUCCAAAAUUACAACAUGAGGAUCACCCAUGUGCAGGAUAUCGUGAAAGUGAAGUACGAGAAGGGCAGACACUGC | 145 | 166 | – | – |
| GCUCGAUGCGCUGAGCACAUGAGGAUCACCCAUGUAAAAUGUCAGGAUAUUUACGUGCUUUAUGUAGAGAAGGGACUAUCGAGC | – | – | 60.5 | 24.1 |
| GUCGGAAACGACAAAAGUAUGGAUCCAGAAGGUAUGAAACAUGAGGAUCACCCAUGUCAAAGACAUGAGGAUAUGGAUCCAUAC | – | – | 32.4 | 9.54 |
| CAGAAGUCAGGAUAUGCUGCUCGUCACUUGCGUGAUGAGUAGCAGAAGGGACAUGAGGAUCACCCAUGUAAAGU | 55.6 | 121 | – | – |
| UUAGAUAGGUCAGGAUAUCGAUUAUUGUAUAGUAUGAUUUACAUGAGGAUCACCCAUGUUAAAUACGAGAAGGGACGUUAGAUU | 26.5 | 19 | – | – |
| GUAUCAUACCAAGGAUAUUUAGGACUUUGAUAGACAUGAGGAUCACCCAUGUGGCGUUAGUCACGGGAGAAGGUGGUAUGAUAC | – | – | 57.4 | 18.4 |
| UUUACUUACGAAGGAUAUGGAUACAUGAGGAUCACCCAUGUAUGUAUGAUGAUCUAGUAGUUGGGCCAGAAGGUCGUGAUUAUU | 16.9 | 21.8 | – | – |
| AGGGUGGGCUCAGGAUAUCAGGAAGGGAUGUGGACAUGAGGAUCACCCAUGUACCAGUGUUGUUAUGAGAAGGGAGAUAUUGUA | – | – | 16.7 | 13.5 |
| GCACGGUAAGUGAGGAUAUACCUCUGGAUACAGAGGUAGAAGGCACAUGAGGAUCACCCAUGUUCCUGCCGUGC | 17.2 | 92.9 | – | – |
| CAGGUAGACUGAGGAUAUACAAUAAACAGCUAGUCUAUCUAGCUGCCGACAUGAGGAUCACCCAUGUAGAAGGCAGUCUGCCUG | 18.5 | 40 | – | – |
| UUACUAUUGGAGAAGGGUCGAUCAUAUAGAAUGACAGGAUAUCCAACAUGAGGAUCACCCAUGUUUCACCCAUAUGAGGAUCAC | 102 | 31 | – | – |
| CUUUUGUGAGGAUAUUAGUAGUAAACAAACAAAAUUAUUACUGAGAAGGCACAUGAGGAUCACCCAUGUUCCUC | 39.7 | 637 | – | – |
| GGAUACAUCGGAGGAUAUCAUGUAAAUACAUGAGGAUCACCCAUGUCGAUGGAGACAUCGGAGAUUGAGAAGGCCGAUGUACCG | – | – | 164 | 8.95 |
| GGAUAGGACAGAGGAUAUACAGAUAGGAUCUACUAUCAAACAAUCCUCACAUGAGGAUCACCCAUGUAGAAGGCUGUCCUAUCG | 103 | 688 | – | – |
| AAUUUACAGGUAGGAUAUACAUGAGGAUCACCCAUGUAAUCAUAUGAUAUUUUUUUUGUAUGAGUGUAGAAGGACCAAAUAAAA | 9.75 | 8.48 | – | – |
| UUACUCAUGUAAGGAUAUGCAGCCGAUACGGCUGCAGAAGGUACUAAAAUACAUGAGGAUCACCCAUGUCUUUUUAAUUUAGAC | – | – | 140 | 73.7 |
| GUCCUCUCUGAGGAUAUUAUCUGGUCCGAUUGAUAAGAAGGCAGUACAUGAGGAUCACCCAUGUGGGUCGUCUG | 53.5 | 77.7 | – | – |
| UGUUCAUCAUCAGGAUAUUAACGUGGGCUACUUUAAGAAGGGAUAGUGGGAGAGGAUGUGAAACAUGAGGAUCACCCAUGUUGU | – | – | 13.4 | 10.3 |
| UGAACUAUGUAGAAGGCCCUCAUGAAAAUGAAGGGAGGAUAUACAUGAGGAUCACCCAUGUGAAGAGCAAGAGGGUUUAACAGA | 149 | 172 | – | – |
| UUGUGGGAGCAGGAUAUCUUAUUUUGGUUUUGUGGAGAAGGGCUGACAUGAGGAUCACCCAUGUGGUCCUAGAU | 21.7 | 36.5 | – | – |
| AAUUCGUUCUAGAAGGUGCAUUUGUUAAACAUGCAAGGAUAUAGACAUGAGGAUCACCCAUGUCUAUGAGACAUCGGCCUCCUG | 6.72 | 11.7 | – | – |
| UGCCAGUUAGGAUAUGCACGCGCCGGUGACCUGCUACGGCUACAUGAGGAUCACCCAUGUAGAAGGAACUGGGC | 19.6 | 20.2 | – | – |
| AGUUAAUAUCGAGGAUAUCUCAUGGAUACAUGAGGAUCACCCAUGUGAAUGGGAGAAGGCGAUAUUAACAGCAUGUUACAUGCA | – | – | 32 | 7.05 |
| GUAGCAUACCGAGGAUAUUCAUACCGGAAACGGACAUGAGGAUCACCCAUGUUGCGAAAGCAUUGGGAGAAGGCGGAAUGCUAC | – | – | 919 | 55.8 |
| AGAAAGUGAGGAUAUACAUGAGGAUCACCCAUGUAGAACGAGAGUUAUAAAAAUGGAAGUAGAAGGCGCAAAAG | 37.1 | 37.2 | – | – |
| ACUAGAUGAGGAUAUACACAUUUUAGUGUUCCUCUAGAUUAACAUGAGGAUCACCCAUGUAGAAGGCAUCAUUA | 59.7 | 218 | – | – |
| UUGGACGUCGUAGGAUAUGUAGGAUAUUCCUACAUGAGGAUCACCCAUGUUGACAUGGAAGAAGGACAUAAGGACGAUGUCCAU | – | – | 27.4 | 4.15 |

| Sequence | apparent Kd [1] [nM] | apparent Kd [2] [nM] | apparent Kd [3] [nM] | apparent Kd [4] [nM] |
| --- | --- | --- | --- | --- |
| AGUCGGCGAGGAUAUACAUGAGGAUCACCCAUGUGUGAUCCUAGACCUGUAGGUCCAUGUAGAAGGCGCUGACA | 19.6 | 23.6 | – | – |
| UUAAUUAAUUAAUUGCAGUUUACAUGAGGAUCACCCAUGUAUAAGGAUAUGCAGUGGAAUACACUGCAGAAGGUAUACAUCUGC | 19.5 | 35.2 | – | – |
| CAAGGUACCCAAGGAUAUCCUCACAUGAGGAUCACCCAUGUGUCAGCAAAAGGAGAAGGUGGGUGAAGCUGUCUGCACGCCAAG | – | – | 53.3 | 4.53 |
| UCAGCGGUGCAAGGAUAUAACACAAUUGUCCUUAGUCGAGACGAGUGACAUGAGGAUCACCCAUGUUAGAAGGUGUCCUGCUGG | 72 | 326 | – | – |
| GCAGGUUAAGUCAGGAUAUACCUAUGGAUACAUAGGUAGAAGGGACAUGAGGAUCACCCAUGUGACUCGCCUGC | 26.9 | 95.8 | – | – |
| CGGAUGUGAGGAUAUACAUGAGGAUCACCCAUGUGAGCCAGCUAGCUGACUGGCUCGUGUAGAAGGCACGUCUG | 15.5 | 28.9 | – | – |
| AUAAUUAUAUAUUUCACAAGAAUCAGAAGGCGUUACAUGAGGAUCACCCAUGUUUUGUAUAGUAACGAGGAUAUGAUAUGGAAA | 15.2 | 14 | – | – |
| UAGGACUACGUAGGAUAUGUAGUUGAUUUCUACAUGAGGAUCACCCAUGUUUGCAUUUUAUUAGGACAGAAGGACGUGGUAAAU | – | – | 16.1 | 7.36 |
| UCCACUGCUGAGAAGGGAUACGUGUGGUUCGAAUCAGGAUAUCGAUACAGUGCAGCAUGAGGACAUGAGGAUCACCCAUGUAUU | – | – | 19.1 | 14.2 |
| UGGGACUAGGGAGGAUAUGGGAAGAUACAUGAGGAUCACCCAUGUUUAAGAAUGCCGAGAGGCAACUAGAAGGCCCUAGUACCU | – | – | 446 | 20.4 |
| GUAGCUACAUGAGGAUCACCCAUGUAGGAUAUCGCUAUUGUAAUCAUGUUACAUGAUUACAAUAGCGAGAAGGACGUGAGCUAC | 8.39 | 8.7 | – | – |
| GGUUAAUAUCGAGGAUAUGUCUAGACACAUGAGGAUCACCCAUGUAUGUGUAUAGAAGGCGAUAUUAACAGCAUGUUACAUGCG | – | – | 38.8 | 16.4 |
| UAAAGCGUAGAUAAUUAUGUUACAUGAGGAUCACCCAUGUCAUAGGAUAUGCAGUGGAAUACACUGCAGAAGGAUGAAUCGCAG | 24.9 | 33.3 | – | – |
| GGAUAGGACAGAGGAUAUACGUGCUAGAGAUACAAGCAAAAUUUCCUCACAUGAGGAUCACCCAUGUAGAAGGCUGUCCUAUCG | 43.7 | 432 | – | – |
| AAAAAGGCAGGAUAUACAUGAGGAUCACCCAUGUUUUAAAAAAAAAAAAAAAAAAAAAGUAGAAGGGCCAAAAA | 55.4 | 45.1 | – | – |
| CGUCUGGAUCAAGGAUAUGUCAAGACGCUCCGCGUACACAUGAGGAUCACCCAUGUCAACAAAUGACAGAAGGUGAUAAUGGCC | – | – | 80.3 | 444 |
| UUGAUUAUACAAGGAUAUCAAUUGUAAUUAAGACUUACAUGAGGAUCACCCAUGUUAAUAUUUUUUGAGAAGGUGUAUUUUCAG | – | – | 25.4 | 21.9 |
| CGACGUUGAGAGAAGGAGUAAAAUACAUGAGGAUCACCCAUGUCAGGUGCUAGGAUAUCUUCGCGUGGCAGGGUCGGCCCGUGU | – | – | 66 | 14.3 |
| CCCACGAAAGUCGAACGAUGAUGGAGAAGGACUAUAACAUGACAUGAGGAUCACCCAUGUGCCAAGUAGGAUAUCCAUCAUGGG | 5.97 | 5.34 | – | – |
| CGAUAAUAUAGUUAUCCGUAGCGAACAUGAGGAUCACCCAUGUAGGAUAUGUUACUAAACUAGUAACAGAAGGACAUGAGUCUU | 28.5 | 178 | – | – |
| GGUUAAUGCAAGGAUAUGCUAUUAUUUUAUUUUGCAGAAGGUGCAACAUGAGGAUCACCCAUGUUGGAGGGUUU | 19.8 | 26.1 | – | – |
| AAAAGCCAAGGAUAUACAUGAGGAUCACCCAUGUAAGAAAUGGGCGCUACCGUUCCGUGUAGAAGGUGGGAAAA | 28.6 | 65 | – | – |
| GCCAUCGUAUGAGGAUAUGCUCCGGUUUCCGGAGCAGAAGGCAUGUCAUAAGACAUGAGGAUCACCCAUGUAGUUAAGAUGGCA | – | – | 135 | 9.66 |
| CUCUUGUUAGGAUAUCAAACCGGCAGCGGAGCCGCCGGAAGUGAGAAGGGACAUGAGGAUCACCCAUGUAAGAA | 81.6 | 256 | – | – |
| AAAUAAACUACGAAGAUAUCCUCACAUGAGGAUCACCCAUGUCAGGAUAUUUGUCCUAAAAGGACAGAGAAGGGACAUCGUAGA | 5.15 | 11.4 | – | – |
| AAUGAGCGAGGAUAUGCAACUGUAUGACCUACGUGUGCCAGACAUGAGGAUCACCCAUGUAGAAGGUGCUUUCC | 59.7 | 51.3 | – | – |
| UCAAUUCUGACAUCCUUAUUACAUGAGGAUCACCCAUGUUGUGAGGAUAUCCCAACCCACGGUCAGGAGAAGGCACAUAGAGGG | 5.5 | 5.9 | – | – |
